Results from ChEMBL document CHEMBL1806443, “Novel imidazo[4,5-b]pyridine and triaza-benzo[c]fluorene derivatives: synthesis, antiproliferative activity and DNA binding studies” (Eur J Med Chem, 2011).
Calls of active or inactive are those of the source. The rule behind the calls is not given here.

How the values were obtained:
SW-620 [1] = assay: Cell cycle arrest in human SW620 cells assessed as accumulation at subG1 phase at 10 uM after 24 hrs by propidium iodide staining based flow cytometeric analysis (reference value: 18 +/- 1%); assay type: functional
In short: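 Cells seeded at 3 × 10^4 per well and treated 24 h later with 1, 5 or 10 µM for 24 and 48 h. Adherent and floating cells were pooled, washed in PBS and fixed in 70% ethanol. They were then stained with propidium iodide 10 µg/mL plus RNase A 0.2 µg/mL. Flow cytometry counted 10000 events; each point was run in triplicate; significance was taken at p < 0.05.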

MIA PaCa-2 [2] = assay: Cell cycle arrest in human MIAPaCa2 cells assessed as accumulation at G2/M phase at 5 uM after 48 hrs by propidium iodide staining based flow cytometeric analysis (reference value: 14.3 +/- 1.8%); assay type: functional
MIA PaCa-2 [3] = assay: Cell cycle arrest in human MIAPaCa2 cells assessed as accumulation at G2/M phase at 10 uM after 24 hrs by propidium iodide staining based flow cytometeric analysis (reference value: 19.5 +/- 3.9%); assay type: functional
MIA PaCa-2 [4] = assay: Cell cycle arrest in human MIAPaCa2 cells assessed as accumulation at G2/M phase at 5 uM after 24 hrs by propidium iodide staining based flow cytometeric analysis (reference value: 19.5 +/- 3.9%); assay type: functional
MIA PaCa-2 [5] = assay: Cell cycle arrest in human MIAPaCa2 cells assessed as accumulation at S phase at 1 uM after 24 hrs by propidium iodide staining based flow cytometeric analysis (reference value: 29.2 +/- 4.2%); assay type: functional
MIA PaCa-2 [6] = assay: Cell cycle arrest in human MIAPaCa2 cells assessed as accumulation at G1 phase at 10 uM after 48 hrs by propidium iodide staining based flow cytometeric analysis (reference value: 65.2 +/- 1.9%); assay type: functional
MIA PaCa-2 [7] = assay: Cell cycle arrest in human MIAPaCa2 cells assessed as accumulation at G1 phase at 5 uM after 48 hrs by propidium iodide staining based flow cytometeric analysis (reference value: 65.2 +/- 1.9%); assay type: functional
SW-620 [8] = assay: Cell cycle arrest in human SW620 cells assessed as accumulation at G2/M phase at 10 uM after 48 hrs by propidium iodide staining based flow cytometeric analysis (reference value: 16.1 +/- 0.9%); assay type: functional
SW-620 [9] = assay: Cell cycle arrest in human SW620 cells assessed as accumulation at G2/M phase at 5 uM after 48 hrs by propidium iodide staining based flow cytometeric analysis (reference value: 16.1 +/- 0.9%); assay type: functional
SW-620 [10] = assay: Cell cycle arrest in human SW620 cells assessed as accumulation at G2/M phase at 1 uM after 24 hrs by propidium iodide staining based flow cytometeric analysis (reference value: 22.3 +/- 2.9%); assay type: functional
SW-620 [11] = assay: Cell cycle arrest in human SW620 cells assessed as accumulation at S phase at 1 uM after 48 hrs by propidium iodide staining based flow cytometeric analysis (reference value: 31.9 +/- 1%); assay type: functional
SW-620 [12] = assay: Cell cycle arrest in human SW620 cells assessed as accumulation at S phase at 5 uM after 24 hrs by propidium iodide staining based flow cytometeric analysis (reference value: 48.4 +/- 1.4%); assay type: functional
SW-620 [13] = assay: Cell cycle arrest in human SW620 cells assessed as accumulation at S phase at 1 uM after 24 hrs by propidium iodide staining based flow cytometeric analysis (reference value: 48.4 +/- 1.4%); assay type: functional
SW-620 [14] = assay: Cell cycle arrest in human SW620 cells assessed as accumulation at G1 phase at 10 uM after 48 hrs by propidium iodide staining based flow cytometeric analysis (reference value: 52.7 +/- 0.9%); assay type: functional
SW-620 [15] = assay: Cell cycle arrest in human SW620 cells assessed as accumulation at G1 phase at 5 uM after 48 hrs by propidium iodide staining based flow cytometeric analysis (reference value: 52.7 +/- 0.9%); assay type: functional
MIA PaCa-2 [16] = assay: Cell cycle arrest in human MIAPaCa2 cells assessed as accumulation at G1 phase at 5 uM after 24 hrs by propidium iodide staining based flow cytometeric analysis (reference value: 51.2 +/- 2.7%); assay type: functional
MIA PaCa-2 [17] = assay: Cell cycle arrest in human MIAPaCa2 cells assessed as accumulation at subG1 phase at 5 uM after 48 hrs by propidium iodide staining based flow cytometeric analysis (reference value: 46.8 +/- 0.7%); assay type: functional
MIA PaCa-2 [18] = assay: Antiproliferative activity against human MIAPaCa2 cells after 72 hrs by MTT assay; assay type: functional, cell-based; conditions: Homo sapiens, MIA PaCa-2, 72 h
In short: (§1)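 Monolayer cells in DMEM with 10% FBS, 2 mM L-glutamine, penicillin and streptomycin at 37 °C, 5% CO2. Seeded at 3000-6000 cells/well by doubling time on day 0. Five 10-fold dilutions (0.01–100 µM) were added and incubated 72 h. MTT read-out, converted to percentage growth. IC50 by linear regression between bracketing concentrations. Quadruplicate points, three independent experiments, ANOVA/Tukey p<0.05.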

MCF7 [19] = assay: Antiproliferative activity against human MCF7 cells after 72 hrs by MTT assay; assay type: functional, cell-based; conditions: Homo sapiens, MCF7, 72 h; in short: as §1
WI-38 = assay: Antiproliferative activity against human WI38 cells at 0.1 to 10 uM after 72 hrs by MTT assay; assay type: cell-based; conditions: wi-38, 72 h; in short: as §1
SK-BR-3 = assay: Antiproliferative activity against human SKBR3 cells at 0.1 to 10 uM after 72 hrs by MTT assay; assay type: functional, cell-based; in short: as §1
HEp-2 = assay: Antiproliferative activity against human Hep2 cells at 0.1 to 10 uM after 72 hrs by MTT assay; assay type: functional, cell-based; in short: as §1
MCF7 [20] = assay: Antiproliferative activity against human MCF7 cells at 0.1 to 10 uM after 72 hrs by MTT assay; assay type: functional, cell-based; in short: as §1
Nucleic Acid [21] = assay: Binding affinity to calf thymus DNA assessed as change in melting temperature at compound to polynucleotide ratio of 0.5 by UV-VIS spectroscopic analysis; assay type: nucleic-acid assay; conditions: Bos taurus
In short: (§2)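 ct-DNA alone or with compound at set r = [compound]/[polynucleotide], in cacodylate buffer pH 7.0, I = 0.05 mol dm^-3. Absorbance at 260 nm followed against temperature, ligand absorbance subtracted, curves normalized. Tm is the transition midpoint, from the first-derivative maximum or by tangent method. ΔTm = Tm(complex) − Tm(free DNA), mean of ≥2 runs, error ±0.5 °C.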

Nucleic Acid [22] = assay: Binding affinity to calf thymus DNA assessed as change in melting temperature at compound to polynucleotide ratio of 0.2 by UV-VIS spectroscopic analysis; assay type: nucleic-acid assay; conditions: Bos taurus; in short: as §2
Nucleic Acid [23] = assay: Binding affinity to calf thymus DNA assessed as change in melting temperature at compound to polynucleotide ratio of 0.1 by UV-VIS spectroscopic analysis; assay type: nucleic-acid assay; conditions: Bos taurus; in short: as §2
Nucleic Acid [24] = assay: Binding affinity to calf thymus DNA assessed as appearance of weak, negative induced CD band at 337 nm wavelength by circular dichroism spectroscopy; assay type: nucleic-acid assay; conditions: Bos taurus
In short: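 CD spectra of ct-DNA (1.0 × 10^-5 mol dm^-3, as phosphate) titrated with compound at 25 °C. Sodium cacodylate buffer pH 7.0, I = 0.05 mol dm^-3, 1 cm quartz cuvette. DNA band (~274–275 nm) and induced bands above 300 nm followed versus r = [compound]/[ct-DNA].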

Nucleic Acid [25] = assay: Binding affinity to calf thymus DNA assessed as UV/Vis spectral change at compound to DNA ratio of 0.44 by UV/Vis titrations; conditions: Bos taurus

- IC50 (MIA PaCa-2 [18]): 0.74 µM
- IC50 (MCF7 [19]): 6.54 µM
- ΔTm (Nucleic Acid [21]): 8.4 °C
- ΔTm (Nucleic Acid [22]): 5.1 °C
- ΔTm (Nucleic Acid [23]): 2.7 °C
- Activity (Nucleic Acid [24]): Active
- log Ks (Nucleic Acid [25]): 5.4
Compound: Cl.c1cnc2nc3ccc4ccc(C5=NCCN5)cc4n3c2c1
- Activity (SW-620 [1]): 20.1%
- Activity (MIA PaCa-2 [2]): 20.8%
- Activity (MIA PaCa-2 [3]): 18.3%
- Activity (MIA PaCa-2 [4]): 18.3%
- Activity (MIA PaCa-2 [5]): 37.4%
- Activity (MIA PaCa-2 [6]): 26.1%
- Activity (MIA PaCa-2 [7]): 42.4%
- Activity (SW-620 [8]): 18.2%
- Activity (SW-620 [9]): 1.5%
- Activity (SW-620 [10]): 18.5%
- Activity (SW-620 [11]): 45.4%
- Activity (SW-620 [12]): 11.8%
- Activity (SW-620 [13]): 27.2%
- Activity (SW-620 [14]): 39.9%
- Activity (SW-620 [15]): 90.9%
- Activity (MIA PaCa-2 [16]): 22.4%
- Activity (MIA PaCa-2 [17]): 56.6%
- Activity (WI-38): Toxic
- Activity (SK-BR-3): Active
- Activity (HEp-2): Active
- Activity (MCF7 [20]): Active
